Variants at the floor of the assay were thinned out.

The values below come from the RNAGym collection of RNA variant scans (doi:10.1126/science.aae0568).

To fix the notation:
B1: tRNA (parent)
chain: GUUCCGUUGGCGUAAUGGUAACGCGUCUCCCUCCUAAGGAGAAGACUGCGGGUUCGAGUCCCGUACGGAACG

In this data set the parent is B1. The experiment in a line: yeast fitness relative to wild type (ratio to wild type); higher = fitter; tRNA-Arg(CCU), competitive growth, 37 C, YPD. Put shortly:
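A pool of Saccharomyces cerevisiae strains, each with a tRNA-Arg(CCU) gene variant at the native genomic locus, was competed in YPD at 37°C for 24 hours across six parallel replicates. The variants had been chemically synthesised at a 3% per-site mutation rate over 69 sites, and gene amplicons before and after competition were read by 100-nucleotide paired-end sequencing. Darwinian fitness relative to wild type rested on changes in genotype frequencies. Genotypes required ≥ 100 starting reads, and estimates < 0.5 were set to 0.5.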
In the case of G17A A42G G50A, the yeast fitness is not above 0.5.

Regarding G6C U16A G18C C22G G52C G68A, the yeast fitness is not above 0.5.

In the case of U32C G41C U47C, the yeast fitness stood at 0.592.

Take C5U U19A G48A: the yeast fitness turned out to be 0.741.

With U3A U32G G56A G68U A69U, the yeast fitness is not above 0.5.

On to C31A U59G, for which the yeast fitness came to 0.771.

On to U2G C46G, for which the yeast fitness was determined as 0.864.

As for C4U C30A G50C G56A C62U G67U, the yeast fitness was not above 0.5.

Turning to A57U U64A, the yeast fitness amounted to 0.678.

For U2C A14U C29U, the yeast fitness was determined as 0.626.

G25U A36U G56C: the yeast fitness was not above 0.5.

Turning to C5U A14U G41C, the yeast fitness is not above 0.5.

Consider U3C U8G U32A C33G A43U C61U C62U, for which the yeast fitness is not above 0.5.

Take C24U C29A: the yeast fitness came to 0.656.

In the case of G6A G25C C34U C46A, the yeast fitness was not above 0.5.

Take C4G A37U G58C C60A: the yeast fitness is not above 0.5.

Consider G41C G58A C61A, for which the yeast fitness was not above 0.5.

In the case of C29A A43C, the yeast fitness came out at 0.748.

C11A C24G U47G: the yeast fitness is not above 0.5.

As for C27U A45C G67A, the yeast fitness came out at 0.666.

For C31U G52C U54A C66U, the yeast fitness was not above 0.5.

In the case of A43G C55A, the yeast fitness came to 0.599.

As to C5U G50C A70U, the yeast fitness is 0.575.

Take U3A C11G C31G A65G: the yeast fitness was not above 0.5.

As to G38A U47A C55G C61U, the yeast fitness was determined as 0.718.

Take U28C C60A: the yeast fitness was found to be 0.632.

For C5U G12A A40U A45G C60A G63A, the yeast fitness is not above 0.5.

As to G9A A43U G56C, the yeast fitness stood at 0.536.

In the case of C11G C33U G68C, the yeast fitness was not above 0.5.

Consider U8C U13A C22G C24G A36U A40C G51C, for which the yeast fitness was not above 0.5.

For the variant A40G C62U A65U, the yeast fitness is not above 0.5.

With G23C C60G C61U G68A, the yeast fitness was not above 0.5.

A65C C66G: the yeast fitness was found to be 0.588.

C55G G58C: the yeast fitness came out at 0.587.

For C33G A40U G56A, the yeast fitness is not above 0.5.

In the case of A21C C62U G68C, the yeast fitness amounted to 0.601.

For the variant G38C C62U, the yeast fitness stood at 0.687.

Take U59A U64G: the yeast fitness amounted to 0.52.

Turning to A45C C61A, the yeast fitness was 0.797.

Turning to A20G A43G A65U, the yeast fitness stood at 0.596.

For C5A C24A, the yeast fitness worked out at 0.727.

A43G A45U C46U: the yeast fitness worked out at 0.604.

For G6A C22U G23C C49G U53G A57G, the yeast fitness was not above 0.5.

In the case of C4U A15U G68A, the yeast fitness was not above 0.5.

With C5A C31A A40C A43U A65G C66G, the yeast fitness was not above 0.5.

Consider A15U C46G C61A A70U, for which the yeast fitness is not above 0.5.

On to A14G A15C C30U G56C A69C, for which the yeast fitness is not above 0.5.

In the case of U3C C11A A15C C24A C27A G41C, the yeast fitness is not above 0.5.

Consider G25C U32G G38A C61U, for which the yeast fitness was not above 0.5.

U7A G10U: the yeast fitness stood at 0.614.

On to C5A C22A C27G A43U C60A, for which the yeast fitness was not above 0.5.

As for U47C C60U C62A, the yeast fitness was not above 0.5.

As to A15U G56A C61G C66U, the yeast fitness was not above 0.5.

Consider U2C U16A C49U A65C A69C, for which the yeast fitness was not above 0.5.

For the variant G10C A21G G56U C66A, the yeast fitness came out at 0.727.

For the variant C4A U7A U8A C46A G48A U64G, the yeast fitness was not above 0.5.

As for U3G C4U U35A G58A, the yeast fitness is not above 0.5.

Take U2C C27U A36C: the yeast fitness is not above 0.5.

Regarding C27G C46U, the yeast fitness worked out at 0.972.

Turning to U7G A45C C49U, the yeast fitness came out at 0.508.

Consider G25A U59A, for which the yeast fitness is 1.06.

In the case of C34G U59G G68U, the yeast fitness came to 0.576.

Consider U47G A69U, for which the yeast fitness came out at 0.764.

U13G C31U U35A: the yeast fitness worked out at 0.51.

In the case of G39C U54G, the yeast fitness was 0.547.

For the variant C4G C11G U13A U59G C61G, the yeast fitness was not above 0.5.

In the case of C31A A45C C62U G63A U64G, the yeast fitness is not above 0.5.

C27U G38A A69U: the yeast fitness is 0.667.

For the variant C27A U28C A37C, the yeast fitness was not above 0.5.

In the case of A14G A36U C46A G51A, the yeast fitness is not above 0.5.

In the case of U2G G9A A69U, the yeast fitness was 0.577.

Consider C5A C11G G51A C62U, for which the yeast fitness was not above 0.5.

For the variant A37U C46A, the yeast fitness amounted to 0.816.

As for U32C A42U G51C, the yeast fitness worked out at 0.533.

Turning to C5G U26A A69C, the yeast fitness is 0.634.

Regarding C24G A36G U53A, the yeast fitness was 0.555.

For C4A C5A, the yeast fitness was 0.752.

On to U35A A57U C61U, for which the yeast fitness was not above 0.5.

Consider U13G A65G C66A, for which the yeast fitness is not above 0.5.

With A36C A42U, the yeast fitness was 0.639.

For A15G U19G C66U, the yeast fitness was determined as 0.721.

Take C27G G50C: the yeast fitness is not above 0.5.

Regarding U13A U28G G50C A57U C62A, the yeast fitness worked out at 0.931.

For C5G U8G A43C G48A, the yeast fitness came to 0.547.

In the case of C11G U13G C33G G41A G63A A69C, the yeast fitness is not above 0.5.

In the case of U3G C11G C34U C55U, the yeast fitness is not above 0.5.

On to G6A G9C U32C A36G, for which the yeast fitness was not above 0.5.

Regarding A15U C46G C61A, the yeast fitness was 0.51.

Consider C22A C29A U54G, for which the yeast fitness is not above 0.5.

With U19C A21U A40U, the yeast fitness was 0.641.

As for A21G C33A C55A A65C A70C, the yeast fitness is not above 0.5.

In the case of C5U U7C A45C, the yeast fitness came out at 0.74.

For the variant C5G A45U C62U, the yeast fitness came out at 0.725.

Regarding G6A G10C C30A A69U, the yeast fitness was determined as 0.786.

For the variant A20U C33A G41C, the yeast fitness was not above 0.5.

With G50C U53C, the yeast fitness was determined as 0.614.

In the case of G25C C33G A43C A57C G63C, the yeast fitness is not above 0.5.

With G18A G44A A57G, the yeast fitness is not above 0.5.

Take G17C C24G U28A C30U C49U A65U A69C: the yeast fitness was not above 0.5.

Regarding U19A G48A A69U, the yeast fitness is 0.966.

As to U8A A21G, the yeast fitness came to 0.681.

In the case of C22G C46A G48A A57U C60A, the yeast fitness was found to be 0.576.

U28G C29A G52C A57U: the yeast fitness was not above 0.5.

With U3C C11U C61G A65C, the yeast fitness is not above 0.5.

For C5U C22G C24A, the yeast fitness was not above 0.5.

Regarding C31U G44C A65C, the yeast fitness was determined as 0.594.

Take C30U C33A G39A: the yeast fitness is not above 0.5.

For the variant C66A, the yeast fitness stood at 0.766.

As for C22U U28C C49A, the yeast fitness is not above 0.5.

With C49A C60G, the yeast fitness was found to be 0.638.

Take C11G C29G C55A U64C: the yeast fitness is not above 0.5.

Take U2G C11G A20U C24G C55A C61U: the yeast fitness is not above 0.5.

For C4U G25A A36C A70G, the yeast fitness was not above 0.5.

G12A A45G: the yeast fitness worked out at 0.953.

Turning to C4U U8C A36G G44C, the yeast fitness came out at 0.676.

As for A40U C49U C61U A70G, the yeast fitness is not above 0.5.

Take G6A C29G: the yeast fitness was 0.634.

For the variant C24U A43U C49U C66U, the yeast fitness was determined as 0.576.

As for G12A A20C A65U, the yeast fitness amounted to 0.57.

For the variant G10C U53A, the yeast fitness was not above 0.5.

With C5G A37U C46U, the yeast fitness came out at 0.536.

On to U19G G68C, for which the yeast fitness was determined as 0.802.

As to C5U C27A A42U, the yeast fitness came to 0.642.

Consider U2A A14C C30U C34G G58C, for which the yeast fitness is not above 0.5.

On to G12C C27G C30G, for which the yeast fitness was not above 0.5.

On to C5U C27G G68C, for which the yeast fitness came out at 0.577.

For the variant G6A G9C C27A C31A, the yeast fitness is not above 0.5.

As for U32A C33U A42U C60A, the yeast fitness is 0.595.

In the case of C27U G51C C55A, the yeast fitness was not above 0.5.

Turning to C5U C29U A43G, the yeast fitness was found to be 0.632.

Take C4G G9A G39A: the yeast fitness is 0.576.

In the case of A42U G68A, the yeast fitness came to 0.927.

Take A15U A65U: the yeast fitness turned out to be 0.775.

On to C5G U16C G39C A57U, for which the yeast fitness is not above 0.5.

On to G12A A14G C30G A70U, for which the yeast fitness came out at 0.616.

A15C G25A C27A C33U C34A C61U: the yeast fitness is not above 0.5.

On to A15C U16C, for which the yeast fitness came to 0.678.

Consider C5G C11U U47A G68C, for which the yeast fitness is not above 0.5.

With U3A U16C C33G C66G, the yeast fitness amounted to 0.664.

For the variant C11G C24G A57G, the yeast fitness was not above 0.5.

G12A A15G G48C A57U: the yeast fitness is not above 0.5.

On to U13G U28A C30A C61G, for which the yeast fitness was not above 0.5.

Turning to A15C A21C C27G C62U, the yeast fitness stood at 0.534.

With U47A A70U, the yeast fitness turned out to be 1.06.

Regarding A43G A70G, the yeast fitness is 0.977.

As for G25C U28C A70C, the yeast fitness was found to be 0.563.

Consider U16A A21G C34U, for which the yeast fitness is not above 0.5.

On to C4U U32A U35C, for which the yeast fitness is 0.511.

In the case of C34G A40U U47A G67C, the yeast fitness was not above 0.5.

C4A G18A C34G C66U: the yeast fitness is not above 0.5.

Turning to A45U C62U, the yeast fitness worked out at 1.07.

Regarding C11G G48C G51C U53C A57U C66U, the yeast fitness is not above 0.5.

Consider G25A U32A U53A A70C, for which the yeast fitness is not above 0.5.

With U19A C24G G25A C46G G52A A65C, the yeast fitness is not above 0.5.

As for G25A G41A G56A, the yeast fitness is 0.871.

As for U2C U47A U53A, the yeast fitness was not above 0.5.

In the case of U8A G38A A40C C49U U54C C60G, the yeast fitness was not above 0.5.

Regarding A20U A40G A57G, the yeast fitness was determined as 0.67.

G23U C60U A65G: the yeast fitness is not above 0.5.

Regarding U35G G51A, the yeast fitness turned out to be 0.634.

For U3C C11A U32G C61A C62A, the yeast fitness was 0.587.

In the case of C4A C5G C30A, the yeast fitness is not above 0.5.

For U13G G48A, the yeast fitness was determined as 0.986.

Turning to C30A C62U G63A, the yeast fitness was not above 0.5.

Turning to C30U C31U C49A, the yeast fitness was not above 0.5.

As for C11U A43U, the yeast fitness is 0.907.

Consider C11A G38A U53A G63A G68A, for which the yeast fitness stood at 0.635.
